Data from ChEMBL document CHEMBL3407407, “New mimetic peptides inhibitors of Αβ aggregation. Molecular guidance for rational drug design” (Eur J Med Chem, 2015).
Calls of active or inactive are those of the source. The rule behind the calls is not given here.

What was measured:
[1] = target: Amyloid-beta precursor protein (Homo sapiens) (UniProt P05067); experiment: Inhibition of amyloid beta(42) aggregation (unknown origin) after 7 days by thioflavin T fluorescence method
Outline: (§1)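 Aβ42 at 25 mM (so in the source) in PBS, concentration set by A280 (ε 1490 M-1 cm-1), incubated quiescent at 37 °C for 7 days with compound (range 0–3200 mM as printed, from DMSO; final DMSO 5%). Samples then mixed with […] for 10 min at room temperature. Excitation 450 nm, emission 470–560 nm. Independent triplicates averaged, buffer+ThT+compound background subtracted.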

[2] = target: Amyloid-beta precursor protein (Homo sapiens) (UniProt P05067); experiment: Inhibition of amyloid beta(42) aggregation (unknown origin) at 100 to 3200 uM after 7 days by transmission electron microscopy
Outline: (§2)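 Aβ42 at 25 mM (so in the source) was incubated with compound at 37 °C for 7 days. Aliquots were adsorbed for 1 min onto carbon-coated Formvar copper grids, then blotted, washed and negatively stained for transmission electron microscopy.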

[3] = target: Amyloid-beta precursor protein (Homo sapiens) (UniProt P05067); experiment: Inhibition of amyloid beta(42) aggregation (unknown origin) assessed as A11-positive oligomer formation at 100 uM after 0.5 to 70 hrs by kinetic study
Outline: (§3)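 A11 dot-blot time course. Aβ42 at 25 mM (so in the source) was incubated at 37 °C with compound at 100 mM (so in the source), 5% DMSO vehicle (5% water for the reference). Aliquots were taken at 0.5, 1.5, 5, 20, 30, 55 and 70 h, spotted on nitrocellulose, then probed with A11 and anti-rabbit-HRP. Read-out was chemiluminescence.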

[4] = target: Amyloid-beta precursor protein (Homo sapiens) (UniProt P05067); experiment: Inhibition of amyloid beta(42) aggregation (unknown origin) at 3200 uM after 7 days by thioflavin T fluorescence method; outline: as §1
[5] = target: Amyloid-beta precursor protein (Homo sapiens) (UniProt P05067); experiment: Inhibition of amyloid beta(42) aggregation (unknown origin) at 0.78 to 3200 uM after 1.5 hrs using anti-oligomer A11 antibody by dot blot analysis
Outline: (§4)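 Aβ42 at 25 mM (so in the source) was incubated quiescent at 37 °C for 1.5 h across a compound concentration range (5% DMSO) and spotted on nitrocellulose. For A11, blots were blocked in PBS/0.2% Tween-20, then taken through A11 (1:4000, Hepes pH 7.0, overnight 4 °C) and anti-rabbit-HRP. For DE2B4 (total Aβ), blots were blocked in PBS-Tween/5% milk, then DE2B4 1:20,000 overnight 4 °C and anti-mouse-HRP. Read-out was chemiluminescence.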

[6] = target: Amyloid-beta precursor protein (Homo sapiens) (UniProt P05067); experiment: Inhibition of amyloid beta(42) aggregation (unknown origin) at 0.78 to 3200 uM after 1.5 hrs using anti-amyloid beta antibody DE2B4 by dot blot analysis; outline: as §4
[7] = target: Amyloid-beta precursor protein (Homo sapiens) (UniProt P05067); experiment: Inhibition of amyloid beta(42) aggregation (unknown origin) at 100 uM after 7 days by transmission electron microscopy; outline: as §2
[8] = target: Amyloid-beta precursor protein (Homo sapiens) (UniProt P05067); experiment: Inhibition of amyloid beta(42) aggregation (unknown origin) at 0.75 to 100 uM after 7 days by thioflavin T fluorescence method; outline: as §1
[9] = target: Amyloid-beta precursor protein (Homo sapiens) (UniProt P05067); experiment: Inhibition of amyloid beta(42) aggregation (unknown origin) at 100 to 3200 uM after 1.5 hrs using anti-oligomer A11 antibody by dot blot analysis; outline: as §4
[10] = target: Amyloid-beta precursor protein (Homo sapiens) (UniProt P05067); experiment: Inhibition of amyloid beta(42) aggregation (unknown origin) at 100 uM after 7 days by thioflavin T fluorescence method; outline: as §1
[11] = target: Amyloid-beta precursor protein (Homo sapiens) (UniProt P05067); experiment: Inhibition of amyloid beta(42) aggregation (unknown origin) assessed as A11-positive oligomer formation at 100 uM up to 1.5 hrs by kinetic study; outline: as §3
[12] = target: Amyloid-beta precursor protein (Homo sapiens) (UniProt P05067); experiment: Inhibition of amyloid beta(42) aggregation (unknown origin) at 100 to 3200 uM after 1.5 hrs using anti-amyloid beta antibody DE2B4 by dot blot analysis; outline: as §4
[13] = target: Amyloid-beta precursor protein (Homo sapiens) (UniProt P05067); experiment: Inhibition of amyloid beta(42) aggregation (unknown origin) at 100 uM after 5 hrs by thioflavin T fluorescence-based kinetic study
Outline: (§5)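 In situ ThT kinetics. Aβ42 at 25 mM (so in the source) in PBS was incubated at 37 °C in sealed wells with 15 mM ThT and compound at 100 mM (so in the source), diluted 20-fold from DMSO to 5% DMSO. Fluorescence was read at intervals with excitation 450 nm and emission 470–600 nm. Background was corrected for ThT plus vehicle, with or without compound.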

[14] = target: Amyloid-beta precursor protein (Homo sapiens) (UniProt P05067); experiment: Inhibition of amyloid beta(42) aggregation (unknown origin) at 100 uM up to 1.5 hrs by thioflavin T fluorescence-based kinetic study; outline: as §5
[15] = target: Amyloid-beta precursor protein (Homo sapiens) (UniProt P05067); experiment: Inhibition of amyloid beta(42) aggregation (unknown origin) at 100 to 200 uM after 7 days by transmission electron microscopy; outline: as §2

Sequence of Amyloid-beta precursor protein (Homo sapiens) (P05067 whole entry): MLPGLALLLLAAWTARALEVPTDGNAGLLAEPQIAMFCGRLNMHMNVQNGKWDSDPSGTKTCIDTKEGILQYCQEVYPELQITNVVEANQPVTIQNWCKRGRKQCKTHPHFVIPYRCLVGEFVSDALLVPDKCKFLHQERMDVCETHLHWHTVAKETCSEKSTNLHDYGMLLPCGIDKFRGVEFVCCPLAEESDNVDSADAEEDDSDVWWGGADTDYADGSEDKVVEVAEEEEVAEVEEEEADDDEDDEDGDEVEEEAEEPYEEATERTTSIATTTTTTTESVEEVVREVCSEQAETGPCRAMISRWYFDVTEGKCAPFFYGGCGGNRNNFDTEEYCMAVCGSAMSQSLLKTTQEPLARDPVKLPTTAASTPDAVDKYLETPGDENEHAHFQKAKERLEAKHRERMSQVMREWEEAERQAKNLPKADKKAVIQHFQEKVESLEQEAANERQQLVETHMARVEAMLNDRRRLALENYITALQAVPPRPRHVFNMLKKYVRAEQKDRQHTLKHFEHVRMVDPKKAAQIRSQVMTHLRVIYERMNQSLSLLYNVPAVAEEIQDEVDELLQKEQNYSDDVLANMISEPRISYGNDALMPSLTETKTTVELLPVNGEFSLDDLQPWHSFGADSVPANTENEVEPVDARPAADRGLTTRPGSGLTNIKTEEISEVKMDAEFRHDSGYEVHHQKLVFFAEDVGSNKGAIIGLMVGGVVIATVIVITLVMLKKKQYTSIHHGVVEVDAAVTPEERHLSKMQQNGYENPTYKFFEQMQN

Compound	inhibition [1]	inhibition [3]	inhibition [5]	inhibition [6]	inhibition [7]	inhibition [9]	inhibition [10]	inhibition [11]	inhibition [12]	inhibition [13]	inhibition [14]	also measured
CNc1ccc(C(=O)N[C@@H](CCCCNC(=O)OCc2ccccc2)C(=O)O)cc1	Dose-dependent effect	inactive	–	–	–	–	–	–	–	–	–	inhibition [2]: Active; inhibition [4]: Active
O=C(NCCCC[C@H](NC(=O)OCC1c2ccccc2-c2ccccc21)C(=O)O)OCc1ccccc1	–	inactive	inactive	inactive	inactive	–	–	–	–	–	–	–
O=C(NCCCC[C@H](NC(=O)OCc1ccccc1)C(=O)O)OCc1ccccc1	–	inactive	inactive	inactive	inactive	–	–	–	–	–	–	inhibition [8]: inactive
O=C(NCCCC[C@H](NC(=O)OCc1ccccc1)C(=O)ON1C(=O)CCC1=O)OCc1ccccc1	Dose-dependent effect	Active	–	–	–	Active	Active	Active	Active	inactive	Active	–
O[C@H]1[C@H](O)[C@@H](O)[C@H](O)[C@@H](O)[C@@H]1O	–	inactive	–	–	–	–	–	–	–	–	–	–
CC(C)(C)OC(=O)N[C@@H](CCCCNC(=O)OCc1ccccc1)C(=O)ON1C(=O)CCC1=O	Dose-dependent effect	Active	–	–	–	Active	Active	Active	Active	inactive	Active	inhibition [15]: Active
